ROMK mod – modulates human ROMK potassium channel activity; AID 1918; hit rate 2% among 130,000; Tet-inducible ROMK, thallium flux fluorescence; actives lie on both sides; P48048; B-score at 10 µM;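 active = signal ratio slope over the read window, or its plate-corrected B-score, at least 3 SD from the plate mean, either direction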;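 also: B-score of the F/F0 ratio slope over 7 to 12 s after thallium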
KCC2 mod – modulates chloride dependent transport by human KCC2; AID 1456; B-score of Tl+ flux slope (higher = more flux/activation; lower = inhibition) at 10 µM; Q9H2X9; hit rate 2.2% among 190,000; KCC2 cells, thallium flux FluoZin-2 fluorescence;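 active = thallium flux slope and its plate-corrected score both differing from the plate sample mean at a set confidence after two filtering rounds, in either direction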;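 also: slope of fluorescence scaled to starting intensity during 10 to 20 s after thallium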
Target sequence (Q9H2X9 whole entry, looked up): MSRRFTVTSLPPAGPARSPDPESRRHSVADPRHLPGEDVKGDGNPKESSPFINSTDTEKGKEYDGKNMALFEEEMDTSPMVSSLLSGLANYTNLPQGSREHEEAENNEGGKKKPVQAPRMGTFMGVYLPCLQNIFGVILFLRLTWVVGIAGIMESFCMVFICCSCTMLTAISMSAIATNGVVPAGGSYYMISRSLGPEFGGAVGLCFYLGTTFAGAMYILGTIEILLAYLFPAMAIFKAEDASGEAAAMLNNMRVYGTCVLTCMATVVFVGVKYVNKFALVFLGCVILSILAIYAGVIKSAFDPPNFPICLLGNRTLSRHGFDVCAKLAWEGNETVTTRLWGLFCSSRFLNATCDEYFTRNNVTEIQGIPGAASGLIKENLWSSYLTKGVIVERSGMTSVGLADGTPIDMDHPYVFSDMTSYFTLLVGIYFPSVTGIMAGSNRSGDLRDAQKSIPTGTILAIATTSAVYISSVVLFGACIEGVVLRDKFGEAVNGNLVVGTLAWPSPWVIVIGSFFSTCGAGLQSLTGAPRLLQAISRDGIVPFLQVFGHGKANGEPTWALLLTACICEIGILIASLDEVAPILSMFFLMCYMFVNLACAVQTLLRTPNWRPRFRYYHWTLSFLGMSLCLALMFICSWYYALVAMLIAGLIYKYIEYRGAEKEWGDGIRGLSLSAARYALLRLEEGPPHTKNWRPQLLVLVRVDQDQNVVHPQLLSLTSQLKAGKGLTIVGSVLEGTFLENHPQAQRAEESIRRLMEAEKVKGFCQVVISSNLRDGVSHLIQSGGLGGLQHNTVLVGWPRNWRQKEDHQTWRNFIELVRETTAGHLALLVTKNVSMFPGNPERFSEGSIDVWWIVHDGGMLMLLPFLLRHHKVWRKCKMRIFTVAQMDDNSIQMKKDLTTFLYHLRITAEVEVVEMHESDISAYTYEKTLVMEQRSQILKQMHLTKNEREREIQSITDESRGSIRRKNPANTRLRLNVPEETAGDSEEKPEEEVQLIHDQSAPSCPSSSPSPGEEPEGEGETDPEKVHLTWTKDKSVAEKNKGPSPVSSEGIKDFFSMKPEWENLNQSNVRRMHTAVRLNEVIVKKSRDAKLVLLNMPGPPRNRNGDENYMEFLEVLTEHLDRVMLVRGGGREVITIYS
PMI act – phosphomannose isomerase (human) activation; P34949; purified human PMI, coupled resazurin fluorescence, 20 min; active compounds read high; 1 = vehicle control, 0 substrate-free wells; activation factor at 20 µM; hit rate 0.005% among 190,000; AID 1214;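 active = activation factor of 2 or more at 20 µM, relative to plate controls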
PMI act hi M6P – activators of human phosphomannose isomerase at near-saturating mannose 6-phosphate; P34949; hit rate 0.34% among 190,000; coupled PMI enzyme assay, resazurin fluorescence, 20 min; active compounds read high; 1 = untreated enzyme, 0 = substrate-free blank; activation factor at 20 µM;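 active = activation factor of 2 or more at 20 µM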
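Material: human phosphomannose isomerase with PGI, G6PDH, diaphorase coupling enzymes / Reagent: Man-6-P substrate 1.0 mM / Dosing: single compound dose of 20 µM, 1% DMSO final / Incubation: enzyme reaction with compound 20 min at room temperature / Signal: resorufin fluorescence (Ex 544/Em 590 nm) from resazurin via diaphorase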
ABCB1 block – inhibitors of human ABCB1 transporter, ABCG2 counter-screen | P08183 | CCRF-Adr cells, JC-1 efflux, flow cytometry | inhibition, % at 6.6 µM | hit rate 0.067% among 190,000 | AID 1326; in the data active = inhibition above about 40%;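 also: higher value means more JC-1 retained so stronger ABCB1 efflux block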
ABCG2 block – human ABCG2 inhibition, ABCB1 as counter-screen; IgMXP3 cells, JC-1 efflux, flow cytometry; hit rate 0.1% among 190,000; Q9UNQ0; inhibition, % at 6.6 µM;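 active = inhibition above 80%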
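Times: 10 min at 25 °C | Test system: Two drug-resistant human cell lines, ABCG2 and ABCB1 | Quantity: 3 million cells/mL final, two lines in 1:1 ratio | Signal: Flow cytometry, 530 nm JC-1 signal | Dosing: Compound at 6.6 µM | Controls: Nicardipine and DMSO wells | Reagent: JC-1 as fluorescent efflux pump substrate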
KCC2 sec1 – confirmation of human KCC2 transport modulators; shares compounds with KCC2 mod; HEK293-KCC2, thallium flux, FluoZin2 fluorescence; active compounds read high; normalised thallium flux (F/F0 slope) at 10 µM; hit rate 15% among 3,700; AID 1713;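 active = thallium flux slope above the same plate's solvent-only control mean plus 3 SD; inconclusive = the two replicate wells disagree; inactive = no significant difference from solvent-only control wells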
KCC2 bumet counter – thallium flux despite bumetanide block in KCC2 cells, secondary assay 3. shares compounds with KCC2 mod. HEK293-KCC2 + bumetanide/ouabain, thallium flux FluoZin2; active compounds read high. normalized thallium flux at 10 µM. hit rate 49% among 3,700. AID 1714;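 active = thallium entry rate above the same plate's blocked-transporter control wells by more than 3 SD; inconclusive = the two repeat wells disagree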;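 also: raw slope of fluorescence over initial fluorescence between 10 and 20 s after thallium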
KCC2 sec2 – confirmation of human KCC2 transport modulators; hit rate 23% among 3,700; HEK293-KCC2, thallium flux FluoZin2 fluorescence; actives lie on both sides; F/F0 rise rate, 10–20 s post-thallium; normalized thallium flux at 10 µM; shares compounds with KCC2 mod;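 active = thallium flux slope more than 3 SD above or below the plate's solvent-only control mean, mostly below; inconclusive = the two repeat wells disagreed; inactive = no significant shift from solvent-only controls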
HEK293 Tl flux – parental HEK flux effect, counter-screen | HEK293 parental cells, thallium flux FluoZin2, ouabain; baseline-ratio fluorescence slope, 10–20 s after thallium | thallium flux rate (normalised fluorescence) at 10 µM | hit rate 46% among 3,700 | shares compounds with KCC2 mod;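 active = thallium flux rate significantly above the same plate's solvent-only control wells, beyond their mean plus 3 SD; inconclusive = the two replicate wells gave conflicting results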
KCC2 retest ouab – confirmation of human KCC2 modulators with ouabain. HEK293-KCC2, thallium flux FluoZin2 fluorescence; bidirectional: low = inhibitor, high = activator. hit rate 48% among 3,700. raw Tl+ flux slope (below DMSO = inhibition, above = activation) at 10 µM. shares compounds with KCC2 mod;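 active = thallium flux slope beyond 3 SD from same-plate DMSO control mean in most replicates, usually higher, sometimes lower; inconclusive = repeat tests gave conflicting results; inactive = no significant difference from controls in most replicates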;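 also: slope of initial-normalized fluorescence between seconds 10 and 20 after thallium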
HEK counter2 – counter-screen for KCC2 modulators: effect in parental HEK293 cells; shares compounds with KCC2 mod; thallium flux FluoZin-2 fluorescence slope; thallium flux slope at 10 µM; AID 1718; hit rate 33% among 3,700;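 active = thallium flux slope above the same plate's solvent-control mean plus 3 SD in both duplicate wells; inconclusive = duplicate wells that disagreed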;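 also: run without ouabain in cells lacking the KCC2 cotransporter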
Large screens that a line does not name were inactive (follow-up assays come after a bar, where shown). Hits are enriched below; roughly 3.3% of the tested compounds scored in any of these assays.

CN(Cc1ccccc1)C(=O)COC(=O)c1ccc(Cl)c(N)c1	KCC2 mod -3.9 (no result: ROMK mod) | KCC2 sec1 inactive | KCC2 bumet counter inactive | KCC2 sec2 inactive | HEK293 Tl flux inactive | KCC2 retest ouab 0.016 | HEK counter2 inactive
Cc1ccc(Nc2nnc(SCc3cc(=O)n4ccsc4n3)s2)c(C)c1	KCC2 mod -7.59 (no result: ROMK mod) | KCC2 sec1 inactive | KCC2 bumet counter inactive | KCC2 sec2 inconclusive | HEK293 Tl flux inactive | KCC2 retest ouab 0.0163 | HEK counter2 inactive
COc1ccc(S(=O)(=O)N2CCCC(C(F)(F)F)C2)cc1 (centres undefined)	none
CC1CCCN(C(=O)c2cccc(S(=O)(=O)Nc3cc(C(F)(F)F)ccc3Cl)c2)C1 (centres undefined)	KCC2 mod -3.71 (no result: ROMK mod) | KCC2 sec1 inactive | KCC2 bumet counter inactive | KCC2 sec2 inactive | HEK293 Tl flux inactive | KCC2 retest ouab 0.0155 | HEK counter2 inactive
CC(C)(C)C(=O)NNC(=O)COc1ccc2ccccc2c1Br	KCC2 mod 7.8 | KCC2 sec1 inactive | KCC2 bumet counter 0.0203 | KCC2 sec2 inactive | HEK293 Tl flux 0.0106 | KCC2 retest ouab 0.0274 | HEK counter2 inconclusive
COc1ccc(-c2nc(Cn3c(SCc4ccc(F)cc4)nc4ccncc43)c(C)o2)cc1OC	KCC2 mod -3.5 (no result: ROMK mod) | KCC2 sec1 inactive | KCC2 bumet counter inactive | KCC2 sec2 inactive | HEK293 Tl flux inconclusive | KCC2 retest ouab inconclusive | HEK counter2 inactive
O=C(CSc1ccc(-c2ccc(F)cc2)nn1)N1CCCCC1	KCC2 mod -5.29 | KCC2 sec1 inactive | KCC2 bumet counter inactive | KCC2 sec2 inactive | HEK293 Tl flux inactive | KCC2 retest ouab 0.0144 | HEK counter2 inactive
COc1ccc2c(c1)c(=O)cc(C)n2CC(=O)NCc1ccco1	none
O=C(NC(=S)Nc1ccc(N2CCOCC2)cc1)c1cccs1	KCC2 mod 3.1 | KCC2 sec1 inactive | KCC2 bumet counter 0.033 | KCC2 sec2 inactive | HEK293 Tl flux inconclusive | KCC2 retest ouab inactive | HEK counter2 inactive
COc1ccc(C(=O)CSc2nnc(CN3CCCC3)n2-c2ccc(F)cc2)c(OC)c1	none (no result: ROMK mod)
COc1cccc(/C=N/Nc2snc(SC)c2C#N)c1O	KCC2 mod 31 | KCC2 sec1 0.023 | KCC2 bumet counter 0.082 | KCC2 sec2 inactive | HEK293 Tl flux 0.039 | KCC2 retest ouab 0.055 | HEK counter2 0.014
COc1ccc(F)cc1S(=O)(=O)Nc1cccc(C(=O)O)c1	none
Cn1c(SCC(=O)c2cc(Cl)c(Cl)s2)nnc1-c1ccco1	KCC2 mod -5.3 (no result: ROMK mod, PMI act, PMI act hi M6P, ABCB1 block, ABCG2 block) | KCC2 sec1 inactive | KCC2 bumet counter 0.03 | KCC2 sec2 inactive | HEK293 Tl flux 0.022 | KCC2 retest ouab inactive | HEK counter2 0.017
Cc1cc(Cl)ccc1OC(C)C(=O)NCCCn1ccnc1 (centres undefined)	none
CC(C)C(=O)Nc1nc2cc3c(cc2s1)OCO3	none (no result: ROMK mod, KCC2 mod)
Cc1[nH]n(C(N)=S)c(=O)c1N=Nc1cc(-c2ccc(Br)cc2)[nH]n1	KCC2 mod -6.9 | KCC2 sec1 inactive | KCC2 bumet counter inactive | KCC2 sec2 inactive | HEK293 Tl flux 0.0056 | KCC2 retest ouab 0.011 | HEK counter2 inactive
COc1cc(/C=C/c2noc(-c3ccccc3O)n2)ccc1OC(C)=O	KCC2 mod -5.5 (no result: PMI act, PMI act hi M6P, ABCB1 block, ABCG2 block) | KCC2 sec1 inactive | KCC2 bumet counter inactive | KCC2 sec2 inactive | HEK293 Tl flux inactive | KCC2 retest ouab inactive | HEK counter2 inactive
O=C1S/C(=C\c2ccc(N3CCOCC3)o2)C(=O)N1c1ccccc1	none (no result: ROMK mod)
O=C1OC(Nc2ccc(F)c([N+](=O)[O-])c2)c2ccccc21 (centres undefined)	none (no result: PMI act, PMI act hi M6P, ABCB1 block, ABCG2 block)
O=[N+]([O-])c1cccc(/C=N/n2c(COc3ccccc3)n[nH]c2=S)c1	KCC2 mod 59 | KCC2 sec1 inactive | KCC2 bumet counter 0.15 | KCC2 sec2 inactive | HEK293 Tl flux 0.019 | KCC2 retest ouab 0.059 | HEK counter2 0.012
COC(=O)c1c(NC(=O)COC(=O)c2ccc(Cl)cc2[N+](=O)[O-])sc2c1CCCCC2	none (no result: ROMK mod)
O=C(CCNC(=O)Cn1ccc2ccccc2c1=O)NCCN1CCN(c2cccc(Cl)c2)CC1	KCC2 mod 4.6 (no result: ROMK mod) | KCC2 sec1 inactive | KCC2 bumet counter inactive | KCC2 sec2 inactive | HEK293 Tl flux inactive | KCC2 retest ouab inactive | HEK counter2 inactive
CCOC(=O)c1sc2nc[nH]c(=O)c2c1C	KCC2 mod 5.8 | KCC2 sec1 inactive | KCC2 bumet counter inactive | KCC2 sec2 inactive | HEK293 Tl flux inactive | KCC2 retest ouab inactive | HEK counter2 inconclusive
Cc1nc(NC(=O)CSc2nnc(-c3ccc4c(c3)OCO4)o2)c(Cl)cc1Cl	none
Cc1cc2cc(C=C(C#N)C#N)c(Cl)nc2cc1C	none
O=C(C(=O)N1CCN(c2ccc(F)cc2)CC1)c1c[nH]c2ccccc12	KCC2 mod -3.5 | KCC2 sec1 inactive | KCC2 bumet counter inactive | KCC2 sec2 0.025 | HEK293 Tl flux inactive | KCC2 retest ouab inconclusive | HEK counter2 inactive
O=C1COc2ccc(C(=O)CSc3nc4ccccc4c(=O)n3-c3ccc(Cl)c(Cl)c3)cc2N1	KCC2 mod 2.5 | KCC2 sec1 inconclusive | KCC2 bumet counter 0.019 | KCC2 sec2 inactive | HEK293 Tl flux 0.01 | KCC2 retest ouab inactive | HEK counter2 inconclusive
O=C(C[n+]1ccccc1)c1ccc(-c2ccccc2)cc1	KCC2 mod -4.6 | KCC2 sec1 inactive | KCC2 bumet counter inactive | KCC2 sec2 0.022 | HEK293 Tl flux inactive | KCC2 retest ouab inactive | HEK counter2 inactive
CC1CC(C)CN(C(=O)C(C)N(C)CC(=O)Nc2ccccc2Cl)C1 (centres undefined)	none
Cc1ccc(NC(=S)NC(=O)c2ccc(Br)o2)c(C)c1	KCC2 mod 54.7 | KCC2 sec1 0.0212 | KCC2 bumet counter 0.132 | KCC2 sec2 0.0437 | HEK293 Tl flux 0.0689 | KCC2 retest ouab 0.114 | HEK counter2 0.0181

Assay outcomes (PubChem)
